# Assay results as given in ChEMBL document CHEMBL3046951, “Volatile constituents from the leaves of Callicarpa japonica Thunb. and their antibacterial activities” (2004).
# Columns and labels:
# Type in all cases: functional
# Salmonella typhimurium [1] = assay: Antimicrobial activity against Salmonella enterica subsp. enterica serovar Typhimurium ATCC 14028 assessed as growth inhibition rate at 4 mg/l after 72 hr by spectrophotometry; conditions: ATCC 14028, 72 h, read-out: GI
# Procedure, shortened: (§1)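 Salmonella Typhimurium ATCC 14028 grown in nutrient broth at 30 °C, precultured 24 h, then subcultured 1:100 for 18 h before testing. Single volatile compounds (>95% pure) were added. OD was read every 24 h over 72 h in a Bioscreen C, with 10% Tween 80 as the comparison control.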
# Staphylococcus aureus [2] = assay: Antimicrobial activity against Staphylococcus aureus ATCC 25923 assessed as growth inhibition rate at 4 mg/l after 72 hr by spectrophotometry; conditions: ATCC 25923, 72 h, read-out: GI
# Listeria monocytogenes [3] = assay: Antimicrobial activity against Listeria monocytogenes ATCC 19111 assessed as growth inhibition rate at 4 mg/l after 72 hr by spectrophotometry; conditions: ATCC 19111, 72 h, read-out: GI
# Procedure, shortened: (§2)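 L. monocytogenes was grown at 30 °C in tryptic soy broth, subcultured for 18 h, and exposed to pure volatile compounds (>95% purity). Growth was followed by Bioscreen C optical density every 24 h for 72 h against a 10% Tween 80 control.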
# Bacillus cereus [4] = assay: Antimicrobial activity against Bacillus cereus ATCC 11778 assessed as growth inhibition rate at 4 mg/l after 72 hr by spectrophotometry; conditions: ATCC 11778, 72 h, read-out: GI
# Procedure, shortened: (§3)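 Pure volatile compounds (purity >95%; one at 90%) were tested against B. cereus ATCC 11778. The strain was grown at 30 °C in nutrient broth for 24 h, then subcultured for 18 h. Optical density was read in a Bioscreen C every 24 h for 72 h, with 10% Tween 80 as the control.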
# Vibrio parahaemolyticus [5] = assay: Antimicrobial activity against Vibrio parahaemolyticus ATCC 33844 assessed as growth inhibition rate at 4 mg/l after 72 hr by spectrophotometry; conditions: ATCC 33844, 72 h, read-out: GI
# Escherichia coli [6] = assay: Antimicrobial activity against Escherichia coli O157:H7 ATCC 43894 assessed as growth inhibition rate at 4 mg/l after 72 hr by spectrophotometry; conditions: O157:H7 ATCC 43894, 72 h, read-out: GI
# Escherichia coli [7] = assay: Antimicrobial activity against Escherichia coli O157:H7 ATCC 43894 assessed as growth inhibition rate at 1470.8 mg/l after 72 hr by spectrophotometry; conditions: O157:H7 ATCC 43894, 72 h, read-out: GI
# Staphylococcus aureus [8] = assay: Antimicrobial activity against Staphylococcus aureus ATCC 25923 assessed as growth inhibition rate at 1470.8 mg/l after 72 hr by spectrophotometry; conditions: ATCC 25923, 72 h, read-out: GI
# Bacillus cereus [9] = assay: Antimicrobial activity against Bacillus cereus ATCC 11778 assessed as growth inhibition rate at 1470.8 mg/l after 72 hr by spectrophotometry; conditions: ATCC 11778, 72 h, read-out: GI; procedure, shortened: as §3
# Salmonella typhimurium [10] = assay: Antimicrobial activity against Salmonella enterica subsp. enterica serovar Typhimurium ATCC 14028 assessed as growth inhibition rate at 1470.8 mg/l after 72 hr by spectrophotometry; conditions: ATCC 14028, 72 h, read-out: GI; procedure, shortened: as §1
# Vibrio parahaemolyticus [11] = assay: Antimicrobial activity against Vibrio parahaemolyticus ATCC 33844 assessed as growth inhibition rate at 1470.8 mg/l after 72 hr by spectrophotometry; conditions: ATCC 33844, 72 h, read-out: GI
# Listeria monocytogenes [12] = assay: Antimicrobial activity against Listeria monocytogenes ATCC 19111 assessed as growth inhibition rate at 1470.8 mg/l after 72 hr by spectrophotometry; conditions: ATCC 19111, 72 h, read-out: GI; procedure, shortened: as §2
# Bacillus cereus [13] = assay: Antimicrobial activity against Bacillus cereus ATCC 11778 assessed as growth inhibition rate at 3.8 mg/l after 72 hr by spectrophotometry; conditions: ATCC 11778, 72 h, read-out: GI; procedure, shortened: as §3
# Listeria monocytogenes [14] = assay: Antimicrobial activity against Listeria monocytogenes ATCC 19111 assessed as growth inhibition rate at 3.8 mg/l after 72 hr by spectrophotometry; conditions: ATCC 19111, 72 h, read-out: GI; procedure, shortened: as §2
# Salmonella typhimurium [15] = assay: Antimicrobial activity against Salmonella enterica subsp. enterica serovar Typhimurium ATCC 14028 assessed as growth inhibition rate at 3.8 mg/l after 72 hr by spectrophotometry; conditions: ATCC 14028, 72 h, read-out: GI; procedure, shortened: as §1
# Escherichia coli [16] = assay: Antimicrobial activity against Escherichia coli O157:H7 ATCC 43894 assessed as growth inhibition rate at 3.8 mg/l after 72 hr by spectrophotometry; conditions: O157:H7 ATCC 43894, 72 h, read-out: GI
# Vibrio parahaemolyticus [17] = assay: Antimicrobial activity against Vibrio parahaemolyticus ATCC 33844 assessed as growth inhibition rate at 3.8 mg/l after 72 hr by spectrophotometry; conditions: ATCC 33844, 72 h, read-out: GI
# Staphylococcus aureus [18] = assay: Antimicrobial activity against Staphylococcus aureus ATCC 25923 assessed as growth inhibition rate at 3.8 mg/l after 72 hr by spectrophotometry; conditions: ATCC 25923, 72 h, read-out: GI
smiles,measurement,setting,value
CC1=CC[C@@H]2C3C(C(C)C)CCC2(C)[C@@H]13 (stereo partly drawn) [(-)-ALPHA-COPAENE],inhibition of growth at 4 µg/mL,Salmonella typhimurium [1],0.1%
same,inhibition of growth at 4 µg/mL,Staphylococcus aureus [2],5.7%
same,inhibition of growth at 4 µg/mL,Listeria monocytogenes [3],0%
same,inhibition of growth at 4 µg/mL,Bacillus cereus [4],5.9%
same,inhibition of growth at 4 µg/mL,Vibrio parahaemolyticus [5],0%
same,inhibition of growth at 4 µg/mL,Escherichia coli [6],0%
C=C1CC/C=C(/C)CC[C@@H]2[C@@H]1CC2(C)C [CARYOPHYLLENE],inhibition of growth at 1470.8 µg/mL,Escherichia coli [7],12.8%
same,inhibition of growth at 1470.8 µg/mL,Staphylococcus aureus [8],54.7%
same,inhibition of growth at 1470.8 µg/mL,Bacillus cereus [9],32.1%
same,inhibition of growth at 1470.8 µg/mL,Salmonella typhimurium [10],10.2%
same,inhibition of growth at 1470.8 µg/mL,Vibrio parahaemolyticus [11],26.5%
same,inhibition of growth at 1470.8 µg/mL,Listeria monocytogenes [12],7.2%
C=CC(C)(O)CCC=C(C)C (stereo not drawn) [LINALOOL],inhibition of growth at 3.8 µg/mL,Bacillus cereus [13],8.6%
same,inhibition of growth at 3.8 µg/mL,Listeria monocytogenes [14],0.6%
same,inhibition of growth at 3.8 µg/mL,Salmonella typhimurium [15],8.2%
same,inhibition of growth at 3.8 µg/mL,Escherichia coli [16],2.1%
same,inhibition of growth at 3.8 µg/mL,Vibrio parahaemolyticus [17],0%
same,inhibition of growth at 3.8 µg/mL,Staphylococcus aureus [18],2.6%
